Here are results for 14 compounds from ChEMBL document CHEMBL5532718, “Identification and Evaluation of Reversible Covalent Binders to Cys55 of Bfl-1 from a DNA-Encoded Chemical Library Screen” (ACS Med Chem Lett, 2024).

Bounds are passed on as bounds.

A short description of data set [1]: Lipophilicity, logD of compound in octanol/water at pH 7.4 by shake-flask method. The class given is physicochemical.
Data set [2] addresses T1, Bcl-2-related protein A1 (Homo sapiens, UniProt Q16548).
T1 sequence (Q16548 whole entry): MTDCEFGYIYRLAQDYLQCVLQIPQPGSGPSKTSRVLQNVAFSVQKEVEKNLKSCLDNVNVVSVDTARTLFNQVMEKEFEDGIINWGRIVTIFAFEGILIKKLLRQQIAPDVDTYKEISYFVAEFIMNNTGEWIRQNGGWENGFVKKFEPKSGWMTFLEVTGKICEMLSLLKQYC
Briefly: Inhibition of N-terminal His6-tagged recombinant human Bfl-1 (1 to 151 residues) expressed in Escherichia coli BL21-Gold (DE3) using HyLite Fluor 647-labeled BIM peptide as substrate incubated for 120 mins by TR-FRET assay. In outline:
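Bfl-1 binding read as displacement of a labeled BIM peptide probe in a TR-FRET assay, reported as IC50 in μM.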
In general terms: TR-FRET usually uses a lanthanide donor and a delayed reading to cut background.

For data set [3], the target named is T1, Bcl-2-related protein A1. Briefly: Binding affinity of N-terminal His6-tagged recombinant human Bfl-1 (1 to 151 residues) expressed in Escherichia coli BL21-Gold (DE3) assessed as inhibition constant by MS analysis.
Data set [4] has as its target Induced myeloid leukemia cell differentiation protein Mcl-1 (Homo sapiens, UniProt Q07820). The experiment in a line: Inhibition of Mcl-1 (unknown origin) incubated for 120 mins by TR-FRET assay.
Data set [5] addresses Apoptosis regulator Bcl-2 (Homo sapiens, UniProt P10415). The experiment in a line: Inhibition of Bcl-2 (unknown origin) incubated for 120 mins by TR-FRET assay.
In a further data set the target is Bcl-2-like protein 1 (Homo sapiens, UniProt Q07817). Briefly: Inhibition of Bcl-xl (unknown origin) incubated for 120 mins by TR-FRET assay.
Sequence of Bcl-2-like protein 1 (Q07817 whole entry): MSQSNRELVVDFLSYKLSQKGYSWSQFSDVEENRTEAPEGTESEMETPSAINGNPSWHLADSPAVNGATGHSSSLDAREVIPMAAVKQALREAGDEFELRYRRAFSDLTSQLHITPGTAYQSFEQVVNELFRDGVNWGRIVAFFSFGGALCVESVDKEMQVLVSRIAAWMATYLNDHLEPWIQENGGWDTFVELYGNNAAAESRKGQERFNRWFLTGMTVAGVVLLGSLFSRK

Sequence of Induced myeloid leukemia cell differentiation protein Mcl-1 (Q07820 whole entry): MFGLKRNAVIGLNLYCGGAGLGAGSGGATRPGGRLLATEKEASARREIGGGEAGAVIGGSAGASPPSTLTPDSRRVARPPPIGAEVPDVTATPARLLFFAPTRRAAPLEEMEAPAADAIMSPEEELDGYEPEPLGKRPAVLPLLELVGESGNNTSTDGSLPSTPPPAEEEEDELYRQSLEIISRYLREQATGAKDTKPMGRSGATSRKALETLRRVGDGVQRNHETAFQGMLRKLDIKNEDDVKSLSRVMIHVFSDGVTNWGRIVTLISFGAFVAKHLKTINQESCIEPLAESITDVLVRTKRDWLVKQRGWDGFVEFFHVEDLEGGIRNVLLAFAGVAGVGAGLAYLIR
Sequence of Apoptosis regulator Bcl-2 (P10415 whole entry): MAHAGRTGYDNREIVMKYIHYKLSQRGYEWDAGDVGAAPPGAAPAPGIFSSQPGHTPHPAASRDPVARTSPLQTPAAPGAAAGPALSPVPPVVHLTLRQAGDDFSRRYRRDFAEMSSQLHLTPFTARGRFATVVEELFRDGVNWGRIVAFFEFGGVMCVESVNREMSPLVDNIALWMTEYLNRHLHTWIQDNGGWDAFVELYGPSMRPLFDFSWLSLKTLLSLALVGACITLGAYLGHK

The term logD denotes the decadic logarithm of the distribution of all forms, ionised or not, between an organic phase and buffer at a given pH. A higher logD goes with higher lipophilicity. One may read the IC50 as the concentration needed to halve the response being measured. For `CN(C)C(=O)[C@H](Cc1ccc(C(F)(F)F)cc1)NC(=O)/C(C#N)=C/c1ccccc1`, the pH-dependent lipophilicity (logD) in data set [1] turned out to be 3.9. Further, the IC50 at Bcl-2-related protein A1 [2] was above 100 µM.
For `CN(C)C(=O)[C@H](Cc1ccc(C(F)(F)F)cc1)NC(=O)/C(C#N)=C/c1ccccc1S(C)(=O)=O`, in that order: 2.6 and above 100 µM.
For `CP(C)(=O)c1ccccc1/C=C(\C#N)C(=O)NCCc1ccc(Cl)cc1` the same measures were 2.3 and 54 µM.
For `CP(C)(=O)c1ccccc1/C=C(\C#N)C(=O)NCC1(c2ccc(C(F)(F)F)cc2)CC1`, in that order: 3 and 4.3 µM.
Compound `CP(C)(=O)c1ccccc1/C=C(\C#N)C(=O)NCC1(c2ccccc2)CC1` registered a logD in data set [1] of 2. Further, on Bcl-2-related protein A1 [2], the concentration for half-maximal inhibition (IC50) is 50 µM.
On to `CN(C)C(=O)[C@H](Cc1ccc(C(F)(F)F)cc1)NC(=O)/C(C#N)=C/c1ccc(P(C)(C)=O)cc1`, for which the logD in data set [1] was 2.1. Moreover, the IC50 at Bcl-2-related protein A1 [2] was above 100 µM.
As for `CP(C)(=O)c1ccccc1/C=C(\C#N)C(=O)NCCc1ccc(Cl)c(Cl)c1`, the logD in data set [1] was 1.9. The half-maximal inhibitory concentration (IC50) at Bcl-2-related protein A1 [2] came out at 27 µM.
In data set [1], `CN(C)C(=O)[C@H](Cc1ccc(C(F)(F)F)cc1)NC(=O)/C(C#N)=C/c1cccc(P(C)(C)=O)c1` returned a log distribution coefficient (logD) of 2.2. The IC50 on Bcl-2-related protein A1 [2] was above 100 µM.
For `CN(C)C(=O)[C@@H](Cc1ccc(C(F)(F)F)cc1)NC(=O)/C(C#N)=C/c1ccccc1P(C)(C)=O`, in that order: 2.1 and above 100 µM.
On to `CN(C)C(=O)c1ccccc1/C=C(\C#N)C(=O)NC(Cc1ccc(C(F)(F)F)cc1)C(=O)N(C)C` (racemic), for which the logD in data set [1] is 2.2. Besides, the IC50 on Bcl-2-related protein A1 [2] is above 100 µM.
For `CP(C)(=O)c1ccccc1/C=C(\C#N)C(=O)NCCc1ccccc1` the same measures were 1.7 and above 100 µM.
For orientation: Ki means a measure of affinity in units of concentration, obtained from inhibition or displacement. As for `CN(C)C(=O)[C@H](Cc1ccc(C(F)(F)F)cc1)NC(=O)/C(C#N)=C/c1ccccc1P(C)(C)=O`, in data set [1], the log distribution coefficient (logD) is 2. For the same compound, the IC50 at Bcl-2-related protein A1 [2] was 29 µM; in data set [4] it was above 100 µM; in data set [5], above 100 µM; against Bcl-2-like protein 1, above 100 µM. Further, at Bcl-2-related protein A1 [3], the Ki came out at 5.4 µM.
Compound `CN(C)C(=O)C(Cc1ccc(C(F)(F)F)cc1)NC(=O)/C(C#N)=C/c1ccccc1S(=O)(=O)N(C)C` (racemic) registered a logD in data set [1] of 3.2. At Bcl-2-related protein A1 [2], the IC50 is above 100 µM.
For `CP(C)(=O)c1ccccc1/C=C(\C#N)C(=O)NCCc1ccc(C(F)(F)F)cc1`, in that order: 2.7 and 23 µM.
